Measured values taken from ChEMBL document CHEMBL1926502, “The discovery of UK-369003, a novel PDE5 inhibitor with the potential for oral bioavailability and dose-proportional pharmacokinetics” (Bioorg Med Chem, 2012).
In brackets after ≈: the same amount, converted by molar mass.

Assays:
[1] = target: cGMP-specific 3',5'-cyclic phosphodiesterase (Homo sapiens, UniProt O76074); experiment: Inhibition of human PDE5 isolated from corpus cavernosum after 30 to 60 mins by scintillation counting method
Homo sapiens [2] = species on record: Homo sapiens; experiment: Selectivity ratio of IC50 for PDE6 to IC50 for human PDE5
In short: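 PDE5 was prepared from human corpus cavernosum and cone PDE6 from dog retina (anion-exchange fraction). IC50s came from concentration–response curves in a scintillation proximity assay with [3H]/unlabelled cGMP (1:3) at about 1/3 Km, so IC50 = Ki. Buffer was 20 mM Tris-HCl pH 7.4, 5 mM MgCl2, 1 mg/mL BSA; 30–60 min at 30 °C, <30% turnover. Ratio = PDE6 IC50/PDE5 IC50.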

Homo sapiens [3] = experiment: AUC in human at 1.43 mg/kg, po; type: ADME, organism-based, Plasma; design: dose 1.43 mg/kg, route oral; conditions: in vivo
In short: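 Human pharmacokinetic study. The oral arm was given at 1.43 mg/kg, and a separate intravenous arm at 0.43 mg/kg. AUC (ng h/ml) was derived from the oral dosing, alongside Cmax, Tmax and oral bioavailability.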

[4] = Half life in human liver microsomes; type: ADME, Microsome
[5] = Clearance in rat at 1 mg/kg, iv; type: ADME, organism-based; design: dose 1 mg/kg, route intravenous; conditions: in vivo
[6] = Aqueous solubility of the compound in 0.2 M lactate buffer at pH 4.3; type: physicochemical
[7] = Volume of distribution in human at 0.43 mg/kg, iv; type: ADME, organism-based; design: dose 0.43 mg/kg, route intravenous; conditions: in vivo
[8] = Cmax in human at 1.43 mg/kg, po; type: ADME, organism-based; design: dose 1.43 mg/kg, route oral; conditions: in vivo
[9] = Oral bioavailability in dog at 1 mg/kg; type: ADME, organism-based, Canis lupus familiaris; conditions: in vivo
[10] = Aqueous solubility of the compound at pH 6.7; type: physicochemical; conditions: buffer
[11] = Oral bioavailability in rat at 2 mg/kg; type: ADME, organism-based; conditions: in vivo
[12] = Elimination half life in dog at 0.5 mg/kg, iv and 1 mg/kg, po; type: ADME, organism-based, Canis lupus familiaris; conditions: in vivo, read-out: beta t1/2 (converted)
Homo sapiens [13] = experiment: Oral bioavailability in human at 1.43 mg/kg; type: ADME, organism-based; conditions: in vivo
[14] = Clearance in dog at 0.5 mg/kg, iv; type: ADME, organism-based, Canis lupus familiaris; design: dose 0.5 mg/kg, route intravenous; conditions: in vivo
[15] = Volume of distribution in dog at 0.5 mg/kg, iv and 1 mg/kg, po; type: ADME, organism-based, Canis lupus familiaris; conditions: in vivo
[16] = Lipophilicity, log D of the compound at pH 7.4; type: physicochemical; conditions: buffer
[17] = Elimination half life in rat at 1 mg/kg, iv and 2 mg/kg, po; type: ADME, organism-based; conditions: in vivo, read-out: beta t1/2 (converted)
[18] = Elimination half life in human at 0.43 mg/kg, iv; type: ADME, organism-based; design: dose 0.43 mg/kg, route intravenous; conditions: in vivo, read-out: beta t1/2 (converted)
[19] = Apparent permeability from apical to basolateral side of human Caco2 cells at 25 uM; type: ADME, cell-based; conditions: Caco-2
[20] = Volume of distribution in rat at 1 mg/kg, iv and 2 mg/kg, po; type: ADME, organism-based; conditions: in vivo
[21] = Tmax in human at 1.43 mg/kg, po; type: ADME, organism-based; design: dose 1.43 mg/kg, route oral; conditions: in vivo
Caco-2 = experiment: Efflux ratio of apparent permeability from apical to basolateral to basolateral to apical side of human Caco2 cells; type: ADME, cell-based
In short: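 Caco-2 cell monolayers; flux measured in both directions, and the efflux ratio is taken as apical→basolateral flux divided by basolateral→apical flux.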

| Compound | IC50 [1] | Ratio IC50 (Homo sapiens [2]) | further results |
| --- | --- | --- | --- |
| CCCCOc1ncc(S(=O)(=O)N2CCN(CC)CC2)cc1-c1nc2c(CC)n(C3CCN(S(C)(=O)=O)CC3)nc2c(=O)[nH]1 | 0.31 nM | 100 | – |
| CCCOc1ncc(S(=O)(=O)N2CCN(CC)CC2)cc1-c1nc2c3n(nc2c(=O)[nH]1)CCCC3 | 2.47 nM | 55 | – |
| CCCn1nc2c(=O)[nH]c(-c3cc(S(=O)(=O)N4CCN(CC)CC4)cnc3OCCOC)nc2c1CC | 1.83 nM | 170 | – |
| CCOc1ncc(S(=O)(=O)N2CCN(CC)CC2)cc1-c1nc2c(CC)n(C3CN(C)C3)nc2c(=O)[nH]1 | 8.2 nM | 52 | – |
| CCOc1ncc(S(=O)(=O)N2CCN(CC)CC2)cc1-c1nc2c(CC)n(CCOC)nc2c(=O)[nH]1 | 1.23 nM | – | AUC (Homo sapiens [3]): 95.2 ng·h/mL; half-life [4]: 28 min; clearance [5]: 26.6 mL/min/kg; solubility [6]: > 14 mg/mL; Vd [7]: 2.8 L/kg; Cmax [8]: 205 ng/mL; bioavailability [9]: 55%; solubility [10]: 100 mg/mL (≈ 192 mM); bioavailability [11]: 61%; half-life [12]: 126 min; F (Homo sapiens [13]): 34%; clearance [14]: 16 mL/min/kg; Vd [15]: 2.8 L/kg; logD [16]: 2.1; half-life [17]: 57 min; half-life [18]: 156 min; Papp A→B at 25 µM [19]: 16 ×10⁻⁶ cm/s; Vd [20]: 2.2 L/kg; Tmax [21]: 60 min |
| CCc1c2nc(-c3cc(S(=O)(=O)N4CCN(CC)CC4)cnc3OCCOC)[nH]c(=O)c2nn1C1CCOCC1 | 1.66 nM | 241 | – |
| CCc1c2nc(-c3cc(S(=O)(=O)N4CCN(CC)CC4)cnc3OCc3ccccn3)[nH]c(=O)c2nn1CCOC | 0.75 nM | 309 | – |
| CCc1c2nc(-c3cc(S(=O)(=O)N4CCN(CC)CC4)cnc3OCCOC)[nH]c(=O)c2nn1CCOC | 1.53 nM | 306 | half-life [4]: 70 min; logD [16]: 1.4; Papp A→B at 25 µM [19]: 9 ×10⁻⁶ cm/s; Ratio (Caco-2): 4.2 |
| CCOc1ncc(S(=O)(=O)N2CCN(CC)CC2)cc1-c1nc2c(CC)n(CCN3CCOCC3)nc2c(=O)[nH]1 | 0.86 nM | 184 | half-life [4]: 18 min; logD [16]: 1.6; Papp A→B at 25 µM [19]: 2.5 ×10⁻⁶ cm/s; Ratio (Caco-2): 11.2 |
| CCc1c2nc(-c3cc(S(=O)(=O)N4CCN(CC)CC4)cnc3OCC3CC3)[nH]c(=O)c2nn1CCN1CCOCC1 | 0.26 nM | 153 | – |
| CCCOc1ccc(S(=O)(=O)N2CCN(CC)CC2)cc1-c1nc2c(CC)n(Cc3ccccn3)nc2c(=O)[nH]1 | – | 842 | – |
| CCOc1ncc(S(=O)(=O)N2CCN(CC)CC2)cc1-c1nc2c3n(nc2c(=O)[nH]1)CCCC3 | 10.8 nM | 70 | – |
| CCOc1ncc(S(=O)(=O)N2CCN(CC)CC2)cc1-c1nc2c3n(nc2c(=O)[nH]1)CCCC3C (single isomer, unassigned; (-)) [listing 1 of 2 here] | – | 55 | – |
| CCc1c2nc(-c3cc(S(=O)(=O)N4CCN(CC)CC4)cnc3OCCOC)[nH]c(=O)c2nn1C1CCC1 | 1.76 nM | 219 | – |
| CCCCOc1ncc(S(=O)(=O)N2CCN(CC)CC2)cc1-c1nc2c(CC)n(C3CCN(C)CC3)nc2c(=O)[nH]1 | 0.74 nM | 184 | – |
| CCc1c2nc(-c3cc(S(=O)(=O)N4CCN(CC)CC4)cnc3OCCOC)[nH]c(=O)c2nn1CCN1CCOCC1 | 1.27 nM | 210 | half-life [4]: 48 min; logD [16]: 1.1; Papp A→B at 25 µM [19]: 2.8 ×10⁻⁶ cm/s; Ratio (Caco-2): 8 |
| CCOc1ncc(S(=O)(=O)N2CCN(CC)CC2)cc1-c1nc2c3n(nc2c(=O)[nH]1)CCCC3C (single isomer, unassigned; (+)) [listing 1 of 2 here] | – | 125 | – |
| CCOc1ncc(S(=O)(=O)N2CCN(CC)CC2)cc1-c1nc2c3n(nc2c(=O)[nH]1)CCCC3C (single isomer, unassigned; (-)) [listing 2 of 2 here] | 3.7 nM | – | – |

| Compound | IC50 [1] | Ratio IC50 (Homo sapiens [2]) | further results |
| --- | --- | --- | --- |
| CCCCOc1ncc(S(=O)(=O)N2CCN(CC)CC2)cc1-c1nc2c(CC)n(CCN(C)C)nc2c(=O)[nH]1 | 1 nM | 171 | logD [16]: 3; Papp A→B at 25 µM [19]: 2.8 ×10⁻⁶ cm/s; Ratio (Caco-2): 7 |
| CCOc1ncc(S(=O)(=O)N2CCN(CC)CC2)cc1-c1nc2c3n(nc2c(=O)[nH]1)CCCC3C (single isomer, unassigned; (+)) [listing 2 of 2 here] | 3.35 nM | – | – |
| CCN1CCN(S(=O)(=O)c2cnc(OCCOC)c(-c3nc4c5n(nc4c(=O)[nH]3)CCCC5C)c2)CC1 (single isomer, unassigned; (+)) [listing 1 of 2 here] | – | 149 | – |
| CCc1c2nc(-c3cc(S(=O)(=O)N4CCN(CC)CC4)cnc3OCC(C)C)[nH]c(=O)c2nn1CCOC | 0.69 nM | 204 | half-life [4]: 7 min; logD [16]: 2.9; Papp A→B at 25 µM [19]: 40 ×10⁻⁶ cm/s; Ratio (Caco-2): 1.1 |
| CCCCOc1ncc(S(=O)(=O)N2CCN(CC)CC2)cc1-c1nc2c(CC)n(C3CN(C)C3)nc2c(=O)[nH]1 | 0.78 nM | 209 | half-life [4]: 74 min; logD [16]: 2.8; Papp A→B at 25 µM [19]: 6 ×10⁻⁶ cm/s; Ratio (Caco-2): 4 |
| CCc1c2nc(-c3cc(S(=O)(=O)N4CCN(CC)CC4)cnc3OCCOC)[nH]c(=O)c2nn1C(C)C | 1.36 nM | 354 | – |
| CCCOc1ncc(S(=O)(=O)N2CCN(CC)CC2)cc1-c1nc2c(CC)n(CCOC)nc2c(=O)[nH]1 | 0.69 nM | 51 | – |
| CCN1CCN(S(=O)(=O)c2cnc(OCCOC)c(-c3nc4c5n(nc4c(=O)[nH]3)CCCC5C)c2)CC1 (single isomer, unassigned; (-)) [listing 1 of 2 here] | 1.96 nM | – | half-life [4]: 11.2 min; bioavailability [9]: 18%; half-life [12]: 90 min; clearance [14]: 20 mL/min/kg; Vd [15]: 2.6 L/kg; logD [16]: 1.6; Papp A→B at 25 µM [19]: 24 ×10⁻⁶ cm/s; Ratio (Caco-2): 1.5 |
| CCCn1nc2c(=O)[nH]c(-c3cc(S(=O)(=O)N4CCN(C)CC4)cnc3OCCOC)nc2c1CC | 4.35 nM | 165 | – |
| CCc1c2nc(-c3cc(S(=O)(=O)N4CCN(CC)CC4)cnc3OCC(C)C)[nH]c(=O)c2nn1CCCN(C)C | 2.44 nM | 404 | – |
| CCc1c2nc(-c3cc(S(=O)(=O)N4CCN(CC)CC4)cnc3OCCOC)[nH]c(=O)c2nn1CC(C)C | 1.04 nM | 331 | half-life [4]: 11 min; logD [16]: 2.8; Papp A→B at 25 µM [19]: 24 ×10⁻⁶ cm/s; Ratio (Caco-2): 2.5 |
| CCN1CCN(S(=O)(=O)c2cnc(OCCOC)c(-c3nc4c5n(nc4c(=O)[nH]3)CCCC5)c2)CC1 | 8.5 nM | 392 | – |
| CCc1c2nc(-c3cc(S(=O)(=O)N4CCN(CC)CC4)cnc3OCCOC)[nH]c(=O)c2nn1CC1CC1 | 1.01 nM | 189 | – |
| CCN1CCN(S(=O)(=O)c2cnc(OCCOC)c(-c3nc4c5n(nc4c(=O)[nH]3)CCCC5C)c2)CC1 (single isomer, unassigned; (-)) [listing 2 of 2 here] | – | 490 | – |
| CCOc1ncc(S(=O)(=O)N2CCN(CC)CC2)cc1-c1nc2c(CC)n(C3CNC3)nc2c(=O)[nH]1 | 15.8 nM | 28 | – |
| CCc1c2nc(-c3cc(S(=O)(=O)N4CCN(C)CC4)cnc3OCCOC)[nH]c(=O)c2nn1CC(C)C | 2.89 nM | 237 | half-life [4]: 28 min; logD [16]: 2.3; Papp A→B at 25 µM [19]: 19 ×10⁻⁶ cm/s; Ratio (Caco-2): 2.2 |
| CCN1CCN(S(=O)(=O)c2cnc(OCCOC)c(-c3nc4c5n(nc4c(=O)[nH]3)CCCC5C)c2)CC1 (single isomer, unassigned; (+)) [listing 2 of 2 here] | 2.76 nM | – | – |
